The results in this text go back to PubChem BioAssay.

The source made the active and inactive calls.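 Rule for the calls, unless noted: active = viability loss from added drug above about 55%, and viability with drug at most 40%, in both replicates (limit read from the data, passing the limit was not always enough); inconclusive = both conditions met in only one replicate; inactive = neither replicate meets both conditions.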

Assay [1] is described as follows: Her2 expression decrease, cell viability multiplex – SKBR3 breast tumor cells, AlphaScreen, ATP viability, primary screen (AID 461;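 active = Her2 level under about 52% in both replicate screens, with viability over 70% of control, limit read from the data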;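 for Her2 level: lower value means less Her2 protein in the cells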;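 for viability: percent of carrier control wells set as 100% viability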). To be noted: SKBR3 Her2 protein level, 18-24 h, measured here: SKBR3 viability, ATP luminescence, at 10 µM.
Assay [2] has as its target Receptor tyrosine-protein kinase erbB-2 (Homo sapiens) (UniProt P04626). Described as above. To be noted: 18-24 h, at 10 µM, stronger effect = lower value.
Assay [3] can be described thus: reduced viability of SK-BR-3 breast cancer cells – cell-based, 24 h, human, pilot screen (AID 572;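 active = viability at or below 10% of carrier control in both of two separate runs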;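 note: compound exposure lasted between 18 and 24 h rather than exactly 24 h; 100% = carrier-treated control wells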). To be noted: SK-BR-3 viability, CellTiter-Glo luminescence, at 10 µM, stronger effect = lower value.
A short description of assay [4]: HUVEC growth inhibition – cell-based, human, primary screen (AID 575;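 active = viability at or below 30% in both replicate assays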;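 note: 100% = median of untreated cell wells with 0.1% DMSO on each plate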). To be noted: HUVEC proliferation, CellTiter-Glo luminescence, 72 h; at 10 µM; stronger effect = lower value. The gist of the method:
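Timing: 72 h treatment at 37 °C; material: HUVEC primary cells; technique: CellTiter-Glo luminescence measuring cellular ATP; controls: vehicle and MePR control wells; measure: percent of median DMSO-control luminescence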
A general note: ATP-based viability assays read luminescence as a measure of living cells.

A short description of assay [5]: H69AR cell proliferation blockers – human, duplicate replicates, primary screen (AID 580;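 active = viability at or under a set limit in both replicates, limit being median viability minus 3 SD, cut at about 48% in these data, passing the limit was not always enough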;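 note: 100% = mean luminescence of untreated wells and 0% = no signal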). The conditions noted are these: H69AR lung tumor cells viability, ATP luminescence, 72 h; at 10 µM; stronger effect = lower value.
The nature of assay [6]: MRP1 drug-resistance reversers in H69AR cells – cell-based, doxorubicin co-treatment, pilot screen (AID 601). The conditions noted are these: CellTiter-Glo, 72 h, at 10 µM; for differential viability (reversal): stronger effect = higher value.
Assay [7] is described as follows: yeast transport mutant growth inhibition pilot in 384-well plates, post-Golgi transport modulator project (AID 636; in the data active = inhibition above about 31%). To be noted: absorbance 615 nm, about 18 h, stronger effect = higher value.
The nature of assay [8]: growth suppression of yeast trafficking mutant, preliminary HTS, modulators of trafficking downstream of Golgi apparatus project, 1536-format plate, OD 615 nm (AID 637; in the data active = inhibition above about 30%). The conditions noted are these: yeast transport mutant growth, absorbance 615 nm, 18 h; stronger effect = higher value.
The mark [9] stands for this setting: H69AR cells + 2 uM doxorubicin, measured here: viability with 2 uM doxorubicin, stronger effect = lower value.
The mark [10] stands for this setting: H69AR cells, compound alone cytotoxicity.

Chain of Receptor tyrosine-protein kinase erbB-2 (Homo sapiens) (P04626 whole entry, looked up): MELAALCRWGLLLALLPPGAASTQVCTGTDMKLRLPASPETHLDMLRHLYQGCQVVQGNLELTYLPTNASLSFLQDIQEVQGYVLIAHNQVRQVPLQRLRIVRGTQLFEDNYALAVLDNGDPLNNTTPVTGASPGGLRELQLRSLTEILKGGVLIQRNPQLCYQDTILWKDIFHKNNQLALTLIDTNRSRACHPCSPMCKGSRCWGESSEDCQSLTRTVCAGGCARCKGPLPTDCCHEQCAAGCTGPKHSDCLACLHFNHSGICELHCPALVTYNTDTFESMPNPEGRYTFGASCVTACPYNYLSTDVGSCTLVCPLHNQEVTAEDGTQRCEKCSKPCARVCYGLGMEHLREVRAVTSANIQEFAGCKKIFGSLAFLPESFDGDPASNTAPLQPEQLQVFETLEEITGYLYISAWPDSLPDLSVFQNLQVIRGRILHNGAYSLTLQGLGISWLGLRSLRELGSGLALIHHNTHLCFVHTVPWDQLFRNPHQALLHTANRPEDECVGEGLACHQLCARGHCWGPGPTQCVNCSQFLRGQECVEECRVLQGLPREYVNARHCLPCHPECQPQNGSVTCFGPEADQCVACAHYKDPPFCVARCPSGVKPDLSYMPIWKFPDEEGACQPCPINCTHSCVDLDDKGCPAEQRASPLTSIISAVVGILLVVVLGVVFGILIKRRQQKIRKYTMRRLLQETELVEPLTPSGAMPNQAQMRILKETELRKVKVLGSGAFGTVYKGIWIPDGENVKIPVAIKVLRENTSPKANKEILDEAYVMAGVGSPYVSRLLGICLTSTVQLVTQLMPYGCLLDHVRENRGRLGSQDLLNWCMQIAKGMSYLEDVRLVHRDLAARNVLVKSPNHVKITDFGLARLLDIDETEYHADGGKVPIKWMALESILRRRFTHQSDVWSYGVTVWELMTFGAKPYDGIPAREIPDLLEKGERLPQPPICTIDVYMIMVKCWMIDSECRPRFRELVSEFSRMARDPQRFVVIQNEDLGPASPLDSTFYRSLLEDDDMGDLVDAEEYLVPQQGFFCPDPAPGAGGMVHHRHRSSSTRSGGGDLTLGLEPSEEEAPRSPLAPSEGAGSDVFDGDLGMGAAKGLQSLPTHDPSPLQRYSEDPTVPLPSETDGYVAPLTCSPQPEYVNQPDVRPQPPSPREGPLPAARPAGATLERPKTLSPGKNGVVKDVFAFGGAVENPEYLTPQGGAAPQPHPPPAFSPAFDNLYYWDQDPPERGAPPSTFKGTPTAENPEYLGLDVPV

For `O=C(Nc1nccs1)c1ccc(COc2ccccc2Br)o1`, the viability (commonly a read-out of living cells in per cent, often relative to untreated cells) was 118% in assay [1]; 118% (inactive) in assay [3]; 50.3% (inactive) in assay [4]; 80.9% (inactive) in assay [5]; 83.7% in assay [6] (setting [9]); 80.9% in assay [6] (setting [10]). The Her2 level in assay [2] is 91.5% (inactive). Besides, the differential viability (reversal) in assay [6] (H69AR cells + 2 uM doxorubicin) was -2.83% (inactive). Further, the inhibition (usually the drop in the measured response relative to a control, in per cent) in assay [7] was -2.27% (inactive); in assay [8], -7.26% (inactive).
As for `CC1(C)Cc2c(c(N3CCOCC3)nc3sc(C#N)c(N)c23)CS1`, the viability is 92% in assay [1]; 92% (inactive) in assay [3]; 85.2% (inactive) in assay [4]; 83.3% (inactive) in assay [5]; 84.5% in assay [6] (setting [9]); 83.3% in assay [6] (setting [10]). The Her2 level in assay [2] is 122% (inactive). In addition, in assay [6] (H69AR cells + 2 uM doxorubicin), the differential viability (reversal) was -1.22% (inactive). Further, the figures for the inhibition in assay [7] and in assay [8] were 0.9% (inactive) and -8.67% (inactive), respectively.
`CCC(Sc1ncccc1C(=O)O)C(=O)N1CCCC1` (stereo not given): the viability was 92% in assay [1]; 92% (inactive) in assay [3]; 95.5% (inactive) in assay [4]; 101% (inactive) in assay [5]; 87.2% in assay [6] (setting [9]); 101% in assay [6] (setting [10]). The Her2 level in assay [2] is 93.5% (inactive). For the same molecule, in assay [6] (H69AR cells + 2 uM doxorubicin), the differential viability (reversal) is 14% (inactive). The figures for the inhibition in assay [7] and in assay [8] were 2.47% (inactive) and -5.9% (inactive), respectively.
Regarding `N#Cc1cn(CC(=O)N2CCCC2)c2ccccc12`, the viability was 118% in assay [1]; 118% (inactive) in assay [3]; 100% (inactive) in assay [4]; 93.6% (inactive) in assay [5]; 85.2% in assay [6] (setting [9]); 93.6% in assay [6] (setting [10]). The Her2 level in assay [2] was 85% (inactive). In addition, the differential viability (reversal) in assay [6] (H69AR cells + 2 uM doxorubicin) is 8.44% (inactive). The results for the inhibition in assay [7] and in assay [8] were -3.29% (inactive) and 1.15% (inactive), respectively.
On to `COc1ccc(OCC(=O)N2CCN(C(=O)c3cccs3)CC2)cc1`, for which the viability in assay [1] is 117%; in assay [3], 117% (inactive); in assay [4], 83.5% (inactive); in assay [5], 87.4% (inactive); in assay [6] (setting [9]), 85.6%; in assay [6] (setting [10]), 87.4%. For the same molecule, the Her2 level in assay [2] is 82.5% (inactive). Besides, in assay [6] (H69AR cells + 2 uM doxorubicin), the differential viability (reversal) was 1.78% (inactive). Also, the inhibition is -3.29% (inactive) in assay [7] and -2.9% (inactive) in assay [8].
As for `CCOC(=O)N1CCC(NC(=O)CCN2C(=O)COc3ccccc32)CC1`, the viability in assay [1] is 100%; in assay [3] it was 100% (inactive); in assay [4], 100% (inactive); in assay [5], 84.1% (inactive); in assay [6] (setting [9]) it was 77.5%; in assay [6] (setting [10]), 84.1%. Further, the Her2 level in assay [2] was 106% (inactive). Also, the differential viability (reversal) in assay [6] (H69AR cells + 2 uM doxorubicin) is 6.63% (inactive). The inhibition in assay [7] is 0% (inactive); in assay [8] it was -6.17% (inactive).
For `C/C(N)=C(/C#N)C(=O)CSc1nnc(Nc2cccc(C)c2)s1`, the viability was 114% in assay [1]; 114% (inactive) in assay [3]; 77.5% (inactive) in assay [4]; 83.8% (inactive) in assay [5]; 76% in assay [6] (setting [9]); 83.8% in assay [6] (setting [10]). Also, in assay [2], the Her2 level was 79% (inactive). For the same molecule, the differential viability (reversal) in assay [6] (H69AR cells + 2 uM doxorubicin) was 7.75% (inactive). For the same molecule, the inhibition was -2% (inactive) in assay [7] and 0.65% (inactive) in assay [8].
Turning to `C#CCNc1c(C)c(C)nc2ncnn12`, the viability is 104% in assay [1]; 104% (inactive) in assay [3]; 126% (inactive) in assay [4]; 104% (inactive) in assay [5]; 85.3% in assay [6] (setting [9]); 104% in assay [6] (setting [10]). For the same molecule, in assay [2], the Her2 level was 97% (inactive). Moreover, the differential viability (reversal) in assay [6] (H69AR cells + 2 uM doxorubicin) was 18.7% (inactive). Further, the figures for the inhibition in assay [7] and in assay [8] were -5.07% (inactive) and 11.5% (inactive), respectively.
Regarding `CCOC(=O)C(NC(=O)c1ccc(OC)cc1)(N1CCOCC1)C(F)(F)F` (stereo not given), the viability in assay [1] was 112%; in assay [3], 112% (inactive); in assay [4], 115% (inactive); in assay [5], 100% (inactive); in assay [6] (setting [9]) it was 102%; in assay [6] (setting [10]) it was 100%. For the same molecule, the Her2 level in assay [2] was 95.5% (inactive). Further, the differential viability (reversal) in assay [6] (H69AR cells + 2 uM doxorubicin) was -2.41% (inactive). Besides, the figures for the inhibition in assay [7] and in assay [8] were -4.81% (inactive) and 0.32% (inactive), respectively.
For `Cc1ccc(Nc2cc(-n3nc(C)cc3C)ncn2)cc1`, the viability in assay [1] was 96.5%; in assay [3] it was 96.5% (inactive); in assay [4] it was 70.7% (inactive); in assay [5], 74.8% (inactive); in assay [6] (setting [9]) it was 82.6%; in assay [6] (setting [10]) it was 74.8%. Further, the Her2 level in assay [2] was 97% (inactive). In addition, the differential viability (reversal) in assay [6] (H69AR cells + 2 uM doxorubicin) is -7.74% (inactive). The inhibition in assay [7] is -0.26% (inactive); in assay [8], -1.97% (inactive).
Turning to `CN(C)S(=O)(=O)N1CCN(C(=O)N(c2ccccc2)c2ccccc2)CC1`, the viability was 81.5% in assay [1]; 81.5% (inactive) in assay [3]; 99.4% (inactive) in assay [4]; 97.5% (inactive) in assay [5]; 102% in assay [6] (setting [9]); 97.5% in assay [6] (setting [10]). The Her2 level in assay [2] is 154% (inactive). In assay [6] (H69AR cells + 2 uM doxorubicin), the differential viability (reversal) was -4.56% (inactive). In addition, the inhibition in assay [7] was 1.28% (inactive); in assay [8], 12.7% (inactive).
On to `COc1ccc(N2CCN(C(c3cccc(OC)c3OC)c3nnnn3C3CCCC3)CC2)cc1` (stereo not given), for which the viability in assay [1] is 88%; in assay [3], 88% (inactive); in assay [4], 94.4% (inactive); in assay [5], 88.5% (inactive); in assay [6] (setting [9]), 88.9%; in assay [6] (setting [10]) it was 88.5%. Also, the Her2 level in assay [2] was 121% (inactive). The differential viability (reversal) in assay [6] (H69AR cells + 2 uM doxorubicin) is -0.405% (inactive). For the same molecule, the results for the inhibition in assay [7] and in assay [8] were 4.61% (inactive) and -2.06% (inactive), respectively.
In the case of `O=C(OCC(=O)N1CCc2ccccc21)C1=COCCO1`, the viability in assay [1] was 89.5%; in assay [3], 89.5% (inactive); in assay [4], 88.4% (inactive); in assay [5], 86.1% (inactive); in assay [6] (setting [9]) it was 67.9%; in assay [6] (setting [10]) it was 86.1%. In assay [2], the Her2 level was 90% (inactive). For the same molecule, in assay [6] (H69AR cells + 2 uM doxorubicin), the differential viability (reversal) was 18.2% (inactive). Further, the inhibition in assay [7] is -4.94% (inactive); in assay [8] it was -0.32% (inactive).
`COc1cc(OC)cc(-c2nnc(Nc3nc4c(F)cccc4s3)o2)c1`: the viability was 95.5% in assay [1]; 95.5% (inactive) in assay [3]; 5.89% (active) in assay [4]; 69.4% (inactive) in assay [5]; 87.3% in assay [6] (setting [9]); 69.4% in assay [6] (setting [10]). In addition, in assay [2], the Her2 level is 74% (inactive). In addition, the differential viability (reversal) in assay [6] (H69AR cells + 2 uM doxorubicin) was -17.9% (inactive). Further, the figures for the inhibition in assay [7] and in assay [8] were -5.07% (inactive) and 13.4% (inactive), respectively.
In the case of `Cc1ccccc1-n1c(=O)cc(NCc2ccc3c(c2)OCO3)[nH]c1=O`, the viability in assay [1] is 94.5%; in assay [3] it was 94.5% (inactive); in assay [4], 104% (inactive); in assay [5], 103% (inactive); in assay [6] (setting [9]) it was 100%; in assay [6] (setting [10]) it was 103%. In addition, the Her2 level in assay [2] is 89.5% (inactive). The differential viability (reversal) in assay [6] (H69AR cells + 2 uM doxorubicin) is 2.75% (inactive). Also, the inhibition in assay [7] was -2.57% (inactive); in assay [8], 1.75% (inactive).
